“And” between values parts separate entries of the source, which are not always exact repeats. Equal values may be shown once.
Tested on: U2OS
Assay: Multiplex assay against U2OS
Format: toxicity, cell-based
Conditions: human
Outline: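 Phenotypes for tubulin, mitochondrial mass and membrane permeability are expressed as per cents of healthy-nucleus cells. Cells were stained live at seeding with Hoechst33342, BioTracker Green Microtubule Cytoskeleton Dye, MitoTracker Red and Annexin V Alexa Fluor 680, then imaged after compound addition on a CQ1 microscope at 37°C and 5% CO2. Machine-learning gating in CellPathfinder separated Hoechst high-intensity objects from normal cells, divided normal cells by nuclear state (healthy, pyknosed, fragmented) and divided pyknosed cells into mitotic or apoptotic.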

[1] = 12 h, 1 µM, compound concentration 1 uM
[2] = 12 h, 10 µM, compound concentration 10 uM
[3] = 24 h, 1 µM, compound concentration 1 uM
[4] = 24 h, 10 µM, compound concentration 10 uM
[5] = 48 h, 1 µM, compound concentration 1 uM
[6] = 48 h, 10 µM, compound concentration 10 uM

COCCNc1cc(NC(=O)N2CCCc3cc(CN4CCOCC4=O)c(C=O)nc32)ncc1C#N
Population Apoptotic (%) [1]: 30.77% and 39.13% | Population Fragmented Nuclei (%) [1]: 2.11% and 3.05% | Population Healthy Nuclei (%) [1]: 87.63% and 82.93% | Population Hoechst High Intensity Objects (%) [1]: 0% | Population Membrane Permeable-Phenotype (%) [1]: 0.6% and 5.15% | Population Mitochondria Different-Phenotype (%) [1]: 0% and 8.82% | Population Mitotic Cells (%) [1]: 69.23% and 60.87% | Population Normal (%) [1]: 100% | Population Pyknosed Nuclei (%) [1]: 10.26% and 14.02% | Population Tubulin-Different-Phenotype (%) [1]: 0.6% and 0% | Total Cell Count [1]: 380 and 164 | Population Apoptotic (%) [2]: 46.15% and 40% | Population Fragmented Nuclei (%) [2]: 0.86% and 7.8% | Population Healthy Nuclei (%) [2]: 91.64% and 78.01% | Population Hoechst High Intensity Objects (%) [2]: 0% | Population Membrane Permeable-Phenotype (%) [2]: 1.57% and 1.82% | Population Mitochondria Different-Phenotype (%) [2]: 0.31% and 6.36% | Population Mitotic Cells (%) [2]: 53.85% and 60% | Population Normal (%) [2]: 100% | Population Pyknosed Nuclei (%) [2]: 7.49% and 14.18% | Population Tubulin-Different-Phenotype (%) [2]: 1.26% and 0.91% | Total Cell Count [2]: 347 and 141 | Population Apoptotic (%) [3]: 29.17% and 39.13% | Population Fragmented Nuclei (%) [3]: 2.21% and 0.97% | Population Healthy Nuclei (%) [3]: 88.93% and 87.92% | Population Hoechst High Intensity Objects (%) [3]: 0% | Population Membrane Permeable-Phenotype (%) [3]: 1.66% and 3.85% | Population Mitochondria Different-Phenotype (%) [3]: 0% and 4.95% | Population Mitotic Cells (%) [3]: 70.83% and 60.87% | Population Normal (%) [3]: 100% | Population Pyknosed Nuclei (%) [3]: 8.86% and 11.11% | Population Tubulin-Different-Phenotype (%) [3]: 1.04% and 0.55% | Total Cell Count [3]: 542 and 207 | Population Apoptotic (%) [4]: 54.55% and 40.91% | Population Fragmented Nuclei (%) [4]: 1.52% and 9.32% | Population Healthy Nuclei (%) [4]: 91.34% and 77.02% | Population Hoechst High Intensity Objects (%) [4]: 0% | Population Membrane Permeable-Phenotype (%) [4]: 0.95% and 2.42% | Population Mitochondria Different-Phenotype (%) [4]: 0% and 9.68% | Population Mitotic Cells (%) [4]: 45.45% and 59.09% | Population Normal (%) [4]: 100% | Population Pyknosed Nuclei (%) [4]: 7.14% and 13.66% | Population Tubulin-Different-Phenotype (%) [4]: 0.95% and 1.61% | Total Cell Count [4]: 462 and 161 | Population Apoptotic (%) [5]: 32.88% and 50% | Population Fragmented Nuclei (%) [5]: 2.93% and 2.02% | Population Healthy Nuclei (%) [5]: 89.69% and 90.49% | Population Hoechst High Intensity Objects (%) [5]: 0% | Population Membrane Permeable-Phenotype (%) [5]: 1.01% and 2.23% | Population Mitochondria Different-Phenotype (%) [5]: 0.23% and 5.1% | Population Mitotic Cells (%) [5]: 67.12% and 50% | Population Normal (%) [5]: 100% | Population Pyknosed Nuclei (%) [5]: 7.38% and 7.49% | Population Tubulin-Different-Phenotype (%) [5]: 0.56% and 1.27% | Total Cell Count [5]: 989 and 347 | Population Apoptotic (%) [6]: 38.46% and 32.14% | Population Fragmented Nuclei (%) [6]: 3.01% and 6.33% | Population Healthy Nuclei (%) [6]: 86.02% and 81.86% | Population Hoechst High Intensity Objects (%) [6]: 0% | Population Membrane Permeable-Phenotype (%) [6]: 1.4% and 3.09% | Population Mitochondria Different-Phenotype (%) [6]: 0.14% and 6.19% | Population Mitotic Cells (%) [6]: 61.54% and 67.86% | Population Normal (%) [6]: 100% | Population Pyknosed Nuclei (%) [6]: 10.96% and 11.81% | Population Tubulin-Different-Phenotype (%) [6]: 1.68% and 1.03%

O=C(Nc1cc(C(F)(F)F)cc(C(F)(F)F)c1)c1cc(Cl)ccc1O [IMD-0354]
Population Apoptotic (%) [1]: 56.25% and 45.83% | Population Fragmented Nuclei (%) [1]: 0.73% and 2.45% | Population Healthy Nuclei (%) [1]: 91.46% and 82.82% | Population Hoechst High Intensity Objects (%) [1]: 0.24% and 0.61% | Population Membrane Permeable-Phenotype (%) [1]: 0.27% and 2.22% | Population Mitochondria Different-Phenotype (%) [1]: 0% and 7.41% | Population Mitotic Cells (%) [1]: 43.75% and 54.17% | Population Normal (%) [1]: 99.76% and 99.39% | Population Pyknosed Nuclei (%) [1]: 7.8% and 14.72% | Population Tubulin-Different-Phenotype (%) [1]: 0.27% and 0.74% | Total Cell Count [1]: 411 and 164 | Population Apoptotic (%) [2]: 45.45% and 65% | Population Fragmented Nuclei (%) [2]: 2.48% and 9.2% | Population Healthy Nuclei (%) [2]: 87.61% and 79.31% | Population Hoechst High Intensity Objects (%) [2]: 0% | Population Membrane Permeable-Phenotype (%) [2]: 0% and 0.72% | Population Mitochondria Different-Phenotype (%) [2]: 0% and 2.9% | Population Mitotic Cells (%) [2]: 54.55% and 35% | Population Normal (%) [2]: 100% | Population Pyknosed Nuclei (%) [2]: 9.91% and 11.49% | Population Tubulin-Different-Phenotype (%) [2]: 0.26% and 0% | Total Cell Count [2]: 444 and 174 | Population Apoptotic (%) [3]: 40.91% and 57.69% | Population Fragmented Nuclei (%) [3]: 1.32% and 3.81% | Population Healthy Nuclei (%) [3]: 90.38% and 83.81% | Population Hoechst High Intensity Objects (%) [3]: 0% | Population Membrane Permeable-Phenotype (%) [3]: 0.21% and 1.7% | Population Mitochondria Different-Phenotype (%) [3]: 0% and 8.52% | Population Mitotic Cells (%) [3]: 59.09% and 42.31% | Population Normal (%) [3]: 100% | Population Pyknosed Nuclei (%) [3]: 8.3% and 12.38% | Population Tubulin-Different-Phenotype (%) [3]: 0.42% and 0.57% | Total Cell Count [3]: 530 and 210 | Population Apoptotic (%) [4]: 60.24% and 73.33% | Population Fragmented Nuclei (%) [4]: 1.8% and 8.77% | Population Healthy Nuclei (%) [4]: 79.5% and 73.68% | Population Hoechst High Intensity Objects (%) [4]: 0% | Population Membrane Permeable-Phenotype (%) [4]: 2.55% and 1.59% | Population Mitochondria Different-Phenotype (%) [4]: 0% and 0.79% | Population Mitotic Cells (%) [4]: 39.76% and 26.67% | Population Normal (%) [4]: 100% | Population Pyknosed Nuclei (%) [4]: 18.69% and 17.54% | Population Tubulin-Different-Phenotype (%) [4]: 3.4% and 0% | Total Cell Count [4]: 444 and 171 | Population Apoptotic (%) [5]: 46.15% and 44.44% | Population Fragmented Nuclei (%) [5]: 2.37% and 2.99% | Population Healthy Nuclei (%) [5]: 91.15% and 83.53% | Population Hoechst High Intensity Objects (%) [5]: 0% | Population Membrane Permeable-Phenotype (%) [5]: 0.68% and 0.36% | Population Mitochondria Different-Phenotype (%) [5]: 0.14% and 3.58% | Population Mitotic Cells (%) [5]: 53.85% and 55.56% | Population Normal (%) [5]: 100% | Population Pyknosed Nuclei (%) [5]: 6.48% and 13.47% | Population Tubulin-Different-Phenotype (%) [5]: 1.23% and 0.36% | Total Cell Count [5]: 802 and 334 | Population Apoptotic (%) [6]: 62.57% and 80.82% | Population Healthy Nuclei (%) [6]: 51.4% and 35.44% | Population Hoechst High Intensity Objects (%) [6]: 0% and 0.63% | Population Membrane Permeable-Phenotype (%) [6]: 13.86% and 7.14% | Population Mitochondria Different-Phenotype (%) [6]: 1.49% and 1.79% | Population Mitotic Cells (%) [6]: 37.43% and 19.18% | Population Normal (%) [6]: 100% and 99.37% | Population Pyknosed Nuclei (%) [6]: 45.55% and 46.2% | Population Tubulin-Different-Phenotype (%) [6]: 11.39% and 8.93% | Total Cell Count [6]: 393 and 159

— ChEMBL document CHEMBL5724801, “EUbOPEN Chemogenomics Library - Multiplex” (2024)
